Like-named read-outs stand apart in the source and are kept apart here.
What was measured:
[1] = Bioequivalence studies 1 and 2: PK summary across both treatments and studies; type: in vivo, human
Procedure, shortened: (§1)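 Single-center, randomized, open-label, laboratory-blinded, two-period, two-sequence crossover in healthy volunteers. Each subject got one oral dose of the fixed-dose combination or the co-administered reference tablets with ~240 ml water after a 10-h fast. Washout was at least 21 days. Parent drugs were measured in plasma by LC-MS after protein precipitation. Noncompartmental analysis used actual times, with t½ = ln(2)/λz.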

[2] = Study 3: safety, treatment-emergent adverse events; type: in vivo, human; settings: BISO 10 mg, RAMI 10 mg alone or together, % of subjects in the Safety population in each treatment group
[3] = type: in vivo; settings: human, plasma, po, 10 mg
Procedure, shortened: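 Single-center, randomized, open-label, three-period, six-sequence crossover in healthy volunteers. Each drug was given alone and with the other as a single oral dose after a 10-h fast. Blood was sampled to 72 h, and washout was at least 21 days. Plasma was analysed by LC-MS with stable isotope-labeled internal standards. Noncompartmental parameters: AUC0-T by linear trapezoidal rule, AUC∞ = AUC0-T + Clast/λz.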

[4] = type: in vivo; settings: human, plasma, oral, 5 mg
Procedure, shortened: as §1

[5] = type: in vivo, human
Procedure, shortened: as §1

Structure (SMILES) | time after dosing at which BISO peak concentrations were achieved ([1]; across both treatments, studies 1 and 2, BISO 10 mg single oral dose, fasting) [h] | half-life ([1]; human, plasma, oral) [h] | Subjects with at least one drug‐related TEAE [2] | AUC(0-inf) [3] [ng·h/mL] | AUC(0-t) [3] [ng·h/mL] | Cmax [3] [ng/mL] | Tmax [3] [h] | half-life [3] [h] | median time to ramipril peak concentration ([1]; across both treatments and studies 1 and 2) [h] | half-life [4] [h] | observed ISCV (intrasubject coefficient of variation) for Cmax ([5]; Study 1, expected 32%) [%] | half-life ([5]; human, plasma, oral, 10 mg) [h]
CC(C)NCC(O)COc1ccc(COCCOC(C)C)cc1 (stereo not drawn) [BISO, bisoprolol] | 2.33 | 10.7 to 10.9 | 4 (13.8) n (%) | 777 | 732 | 42.6 | 2.33 | 11.2 | – | – | – | –
CCOC(=O)[C@H](CCc1ccccc1)N[C@@H](C)C(=O)N1[C@H](C(=O)O)C[C@@H]2CCC[C@@H]21 [RAMI, ramipril] | – | – | 3 (10.7) n (%) | 18.1 | 17.1 | 24.1 | 0.5 | 2.03 | 0.50 | 1.39 to 1.68 | 36 | 2.17 to 2.32
